From the M2OR odorant receptor database
Where a chain is given by its changes, count along the chain named.

Tests used:
Settings in all cases: stereoisomer not certain
OR4N2 [1] = system: T1, OR4N2
T1 sequence (whole entry): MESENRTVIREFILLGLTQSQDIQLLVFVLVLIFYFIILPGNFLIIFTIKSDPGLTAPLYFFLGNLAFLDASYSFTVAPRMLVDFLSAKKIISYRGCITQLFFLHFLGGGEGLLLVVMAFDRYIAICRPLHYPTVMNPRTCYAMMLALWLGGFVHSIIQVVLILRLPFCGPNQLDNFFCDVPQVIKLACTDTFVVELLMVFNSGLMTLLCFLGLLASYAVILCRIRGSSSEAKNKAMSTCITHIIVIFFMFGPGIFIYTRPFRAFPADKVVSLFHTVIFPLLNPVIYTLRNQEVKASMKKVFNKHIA
How it was run: (§1)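 Whether a receptor–molecule pair is responsive (active) rests on the original authors' judgment that its measured signal was statistically different from baseline. Pairs without that judgment are non-responsive (inactive). Sources used varied assay methods, commonly transient luciferase assays in mammalian cell lines.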

OR4N4 (Homo sapiens) = molecular target: T2, OR4N4 (Homo sapiens) (UniProt Q8N0Y3)
T2 sequence (whole entry): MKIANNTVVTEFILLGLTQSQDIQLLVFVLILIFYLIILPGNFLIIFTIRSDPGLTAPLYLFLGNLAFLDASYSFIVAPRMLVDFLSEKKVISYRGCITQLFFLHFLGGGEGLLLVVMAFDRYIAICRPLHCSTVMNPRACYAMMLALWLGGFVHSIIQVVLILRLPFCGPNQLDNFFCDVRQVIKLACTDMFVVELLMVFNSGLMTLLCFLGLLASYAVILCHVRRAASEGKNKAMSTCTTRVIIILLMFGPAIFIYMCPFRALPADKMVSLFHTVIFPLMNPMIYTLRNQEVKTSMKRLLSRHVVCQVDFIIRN
How it was run: as §1

OR4N5 (Homo sapiens) = molecular target: T3, OR4N5 (Homo sapiens) (UniProt Q8IXE1)
T3 sequence (whole entry): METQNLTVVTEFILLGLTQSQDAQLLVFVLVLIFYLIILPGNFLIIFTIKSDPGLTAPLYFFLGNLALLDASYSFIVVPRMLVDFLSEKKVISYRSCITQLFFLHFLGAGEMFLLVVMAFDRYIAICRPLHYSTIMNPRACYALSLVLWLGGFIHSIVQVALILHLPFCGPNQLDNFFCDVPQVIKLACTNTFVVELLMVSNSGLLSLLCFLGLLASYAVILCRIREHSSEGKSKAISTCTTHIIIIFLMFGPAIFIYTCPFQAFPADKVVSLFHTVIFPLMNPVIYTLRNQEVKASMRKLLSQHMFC
How it was run: as §1

OR4P4 (Homo sapiens) = molecular target: T4, OR4P4 (Homo sapiens) (UniProt Q8NGL7)
T4 sequence (whole entry): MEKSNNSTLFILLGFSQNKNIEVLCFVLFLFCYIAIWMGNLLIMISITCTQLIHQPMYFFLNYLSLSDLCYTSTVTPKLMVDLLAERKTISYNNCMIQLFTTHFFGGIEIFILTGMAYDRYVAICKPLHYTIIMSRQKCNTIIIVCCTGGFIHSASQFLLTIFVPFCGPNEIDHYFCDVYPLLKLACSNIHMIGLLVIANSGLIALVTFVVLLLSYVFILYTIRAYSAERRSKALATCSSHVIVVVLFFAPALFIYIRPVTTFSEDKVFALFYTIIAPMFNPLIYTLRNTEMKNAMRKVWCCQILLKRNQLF
How it was run: as §1

OR4Q3 (Homo sapiens) = molecular target: T5, OR4Q3 (Homo sapiens) (UniProt Q8NH05)
T5 sequence (whole entry): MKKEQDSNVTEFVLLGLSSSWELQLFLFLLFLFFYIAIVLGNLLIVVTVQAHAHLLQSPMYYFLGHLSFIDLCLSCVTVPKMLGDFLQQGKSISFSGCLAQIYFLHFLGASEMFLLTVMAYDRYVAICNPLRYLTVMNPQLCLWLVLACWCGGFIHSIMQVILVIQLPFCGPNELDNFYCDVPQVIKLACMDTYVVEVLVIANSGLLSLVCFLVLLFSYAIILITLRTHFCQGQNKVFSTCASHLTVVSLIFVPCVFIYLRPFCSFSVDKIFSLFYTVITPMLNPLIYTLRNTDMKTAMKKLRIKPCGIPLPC
How it was run: as §1

OR4Q3 T135A = system: T6, OR4Q3 T135A
T6 sequence (whole entry): T5 sequence (whole entry) with T135A
How it was run: as §1

OR4S1 (Homo sapiens) = molecular target: T7, OR4S1 (Homo sapiens) (UniProt Q8NGB4)
T7 sequence (whole entry): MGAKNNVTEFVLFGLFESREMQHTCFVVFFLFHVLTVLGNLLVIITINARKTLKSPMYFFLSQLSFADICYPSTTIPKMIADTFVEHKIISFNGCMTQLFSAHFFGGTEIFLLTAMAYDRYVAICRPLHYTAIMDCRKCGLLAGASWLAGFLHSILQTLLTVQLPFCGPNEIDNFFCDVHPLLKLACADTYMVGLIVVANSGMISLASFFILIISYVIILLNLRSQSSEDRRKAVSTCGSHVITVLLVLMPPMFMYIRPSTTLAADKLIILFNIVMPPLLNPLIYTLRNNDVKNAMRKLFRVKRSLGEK
How it was run: as §1

OR4S2 (Homo sapiens) = molecular target: T8, OR4S2 (Homo sapiens) (UniProt Q8NH73)
T8 sequence (whole entry): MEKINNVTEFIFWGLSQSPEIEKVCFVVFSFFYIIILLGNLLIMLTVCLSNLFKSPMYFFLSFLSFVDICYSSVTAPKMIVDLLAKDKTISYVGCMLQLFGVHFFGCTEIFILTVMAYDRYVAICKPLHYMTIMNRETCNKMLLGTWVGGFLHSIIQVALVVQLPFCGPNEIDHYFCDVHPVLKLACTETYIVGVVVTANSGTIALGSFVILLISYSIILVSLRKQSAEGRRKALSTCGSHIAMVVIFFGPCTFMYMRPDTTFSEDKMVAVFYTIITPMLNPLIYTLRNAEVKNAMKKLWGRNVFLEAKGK
How it was run: as §1

OR4X1 (Homo sapiens) = molecular target: T9, OR4X1 (Homo sapiens) (UniProt Q8NH49)
T9 sequence (whole entry): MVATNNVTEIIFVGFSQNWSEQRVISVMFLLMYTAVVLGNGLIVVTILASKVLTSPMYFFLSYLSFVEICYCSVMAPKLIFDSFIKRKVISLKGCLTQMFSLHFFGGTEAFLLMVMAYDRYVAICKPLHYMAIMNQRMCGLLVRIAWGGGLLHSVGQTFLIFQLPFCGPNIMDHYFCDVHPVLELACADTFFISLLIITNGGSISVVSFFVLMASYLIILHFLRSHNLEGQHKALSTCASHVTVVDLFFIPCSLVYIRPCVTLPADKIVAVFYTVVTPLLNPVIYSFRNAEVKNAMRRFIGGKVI
How it was run: as §1

OR4X2 (Homo sapiens) = molecular target: T10, OR4X2 (Homo sapiens) (UniProt Q8NGF9)
T10 sequence (whole entry): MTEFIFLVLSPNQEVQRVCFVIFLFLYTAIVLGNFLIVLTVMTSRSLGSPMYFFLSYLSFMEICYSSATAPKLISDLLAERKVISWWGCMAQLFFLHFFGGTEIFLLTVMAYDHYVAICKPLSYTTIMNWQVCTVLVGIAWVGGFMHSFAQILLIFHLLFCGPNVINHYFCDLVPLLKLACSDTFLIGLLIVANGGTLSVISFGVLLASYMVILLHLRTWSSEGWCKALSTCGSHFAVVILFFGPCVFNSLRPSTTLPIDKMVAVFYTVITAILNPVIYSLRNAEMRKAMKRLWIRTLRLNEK
How it was run: as §1

OR51A2 (Homo sapiens) = molecular target: T11, OR51A2 (Homo sapiens) (UniProt Q8NGJ7)
T11 sequence (whole entry): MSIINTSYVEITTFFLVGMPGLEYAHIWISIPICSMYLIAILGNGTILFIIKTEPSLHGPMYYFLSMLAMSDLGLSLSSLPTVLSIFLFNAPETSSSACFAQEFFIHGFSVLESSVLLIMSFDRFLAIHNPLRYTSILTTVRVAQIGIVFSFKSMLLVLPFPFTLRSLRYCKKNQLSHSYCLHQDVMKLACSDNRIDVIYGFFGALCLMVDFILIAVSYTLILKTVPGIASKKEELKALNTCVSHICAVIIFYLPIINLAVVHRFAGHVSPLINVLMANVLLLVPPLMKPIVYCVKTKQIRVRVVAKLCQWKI
How it was run: as §1

OR51A4 (Homo sapiens) = molecular target: T12, OR51A4 (Homo sapiens) (UniProt Q8NGJ6)
T12 sequence (whole entry): T11 sequence (whole entry) with G59E, T94I, S97N, S167N, P227L, E235Q, G267R, M288T, K289N, W311R
How it was run: as §1

OR51A7 (Homo sapiens) = molecular target: T13, OR51A7 (Homo sapiens) (UniProt Q8NH64)
T13 sequence (whole entry): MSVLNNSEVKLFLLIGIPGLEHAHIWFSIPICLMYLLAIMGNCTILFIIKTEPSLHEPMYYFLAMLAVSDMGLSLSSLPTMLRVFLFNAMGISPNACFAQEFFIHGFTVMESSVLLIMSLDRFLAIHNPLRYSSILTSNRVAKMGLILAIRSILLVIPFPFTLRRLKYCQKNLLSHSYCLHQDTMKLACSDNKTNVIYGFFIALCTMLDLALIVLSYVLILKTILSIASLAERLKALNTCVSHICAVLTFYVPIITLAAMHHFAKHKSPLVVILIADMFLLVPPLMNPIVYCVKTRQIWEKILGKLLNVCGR
How it was run: as §1

OR51B2 (Homo sapiens) = molecular target: T14, OR51B2 (Homo sapiens) (UniProt Q9Y5P1)
T14 sequence (whole entry): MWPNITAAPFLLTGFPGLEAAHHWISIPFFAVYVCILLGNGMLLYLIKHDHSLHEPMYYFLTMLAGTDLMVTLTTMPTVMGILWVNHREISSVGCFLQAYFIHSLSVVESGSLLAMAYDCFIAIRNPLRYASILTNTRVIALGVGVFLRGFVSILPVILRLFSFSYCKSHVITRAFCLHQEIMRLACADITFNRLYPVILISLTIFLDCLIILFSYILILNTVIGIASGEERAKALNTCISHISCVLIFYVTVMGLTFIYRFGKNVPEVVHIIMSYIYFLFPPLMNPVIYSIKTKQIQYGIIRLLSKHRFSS
How it was run: as §1

OR51B4 (Homo sapiens) = molecular target: T15, OR51B4 (Homo sapiens) (UniProt Q9Y5P0)
T15 sequence (whole entry): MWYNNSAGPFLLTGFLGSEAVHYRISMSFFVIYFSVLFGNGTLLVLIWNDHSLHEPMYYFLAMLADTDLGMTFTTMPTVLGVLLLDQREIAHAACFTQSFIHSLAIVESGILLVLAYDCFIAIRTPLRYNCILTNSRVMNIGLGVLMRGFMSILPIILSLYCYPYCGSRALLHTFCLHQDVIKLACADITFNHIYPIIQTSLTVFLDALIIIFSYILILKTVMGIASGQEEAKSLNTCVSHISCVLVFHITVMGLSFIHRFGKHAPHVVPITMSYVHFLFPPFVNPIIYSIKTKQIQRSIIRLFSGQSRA
How it was run: as §1

OR51B5 (Homo sapiens) = molecular target: T16, OR51B5 (Homo sapiens) (UniProt Q9H339)
T16 sequence (whole entry): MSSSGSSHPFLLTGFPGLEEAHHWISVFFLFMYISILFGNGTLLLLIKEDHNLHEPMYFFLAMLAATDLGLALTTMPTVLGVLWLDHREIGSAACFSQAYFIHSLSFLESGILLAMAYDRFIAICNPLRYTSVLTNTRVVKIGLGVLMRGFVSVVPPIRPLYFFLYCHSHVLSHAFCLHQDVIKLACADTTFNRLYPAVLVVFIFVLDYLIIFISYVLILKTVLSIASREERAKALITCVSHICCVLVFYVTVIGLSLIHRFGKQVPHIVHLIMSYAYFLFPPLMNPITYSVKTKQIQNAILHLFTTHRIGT
How it was run: as §1

OR51B6 (Homo sapiens) = molecular target: T17, OR51B6 (Homo sapiens) (UniProt Q9H340)
T17 sequence (whole entry): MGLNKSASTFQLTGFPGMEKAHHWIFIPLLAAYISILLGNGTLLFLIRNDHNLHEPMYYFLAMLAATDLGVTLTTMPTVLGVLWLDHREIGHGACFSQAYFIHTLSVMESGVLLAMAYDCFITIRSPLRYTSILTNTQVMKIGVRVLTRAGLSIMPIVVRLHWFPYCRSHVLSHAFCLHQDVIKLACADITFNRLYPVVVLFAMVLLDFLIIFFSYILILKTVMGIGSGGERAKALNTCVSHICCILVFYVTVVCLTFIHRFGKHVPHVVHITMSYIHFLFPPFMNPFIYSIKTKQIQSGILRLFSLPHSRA
How it was run: as §1

OR4N2 [2] = system: OR4N2; remark: listed apart in the source
How it was run: as §1
Target sequence in this assay (as listed by the source): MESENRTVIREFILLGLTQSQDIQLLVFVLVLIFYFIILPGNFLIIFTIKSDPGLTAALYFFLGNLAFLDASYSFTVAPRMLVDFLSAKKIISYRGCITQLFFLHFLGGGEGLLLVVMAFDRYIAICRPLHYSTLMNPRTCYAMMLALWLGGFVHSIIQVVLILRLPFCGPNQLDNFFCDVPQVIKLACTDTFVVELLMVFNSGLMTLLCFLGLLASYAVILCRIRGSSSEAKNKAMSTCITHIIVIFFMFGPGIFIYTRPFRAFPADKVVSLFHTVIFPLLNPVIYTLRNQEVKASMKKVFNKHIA

OR4N4C (Homo sapiens) = OR4N4C (Homo sapiens) (UniProt A0A096LPK9)
How it was run: as §1

OR4Q2 (Homo sapiens) = OR4Q2 (Homo sapiens) (UniProt P0C623)
How it was run: as §1

Measured: odorant receptor agonist call;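 further: active if original authors judged signal statistically different from baseline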

OR4Q2 (Homo sapiens), sequence (P0C623 as listed by the source): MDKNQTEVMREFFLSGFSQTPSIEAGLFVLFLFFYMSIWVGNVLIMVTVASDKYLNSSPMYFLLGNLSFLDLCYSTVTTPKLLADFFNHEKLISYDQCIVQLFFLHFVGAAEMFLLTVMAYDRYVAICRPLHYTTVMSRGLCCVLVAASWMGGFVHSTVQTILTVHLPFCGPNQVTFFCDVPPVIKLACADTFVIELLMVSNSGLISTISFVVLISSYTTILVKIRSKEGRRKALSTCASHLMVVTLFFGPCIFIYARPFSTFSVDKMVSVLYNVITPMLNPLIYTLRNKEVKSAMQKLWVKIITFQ
OR4N4C (Homo sapiens), sequence (A0A096LPK9 whole entry): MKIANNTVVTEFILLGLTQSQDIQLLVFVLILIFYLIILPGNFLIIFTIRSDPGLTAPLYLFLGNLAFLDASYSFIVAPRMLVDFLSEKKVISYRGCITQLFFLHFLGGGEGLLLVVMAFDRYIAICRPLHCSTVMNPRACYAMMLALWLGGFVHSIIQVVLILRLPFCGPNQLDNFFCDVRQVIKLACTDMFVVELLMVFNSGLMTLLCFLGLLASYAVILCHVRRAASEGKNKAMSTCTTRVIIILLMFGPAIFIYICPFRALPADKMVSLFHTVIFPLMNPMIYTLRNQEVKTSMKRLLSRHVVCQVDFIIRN

Cc1cnc(C)c(C)n1
not listed: OR4N2 [2] | OR4N4C (Homo sapiens) | OR4Q2 (Homo sapiens)
inactive: all other assays above

CCCC(S)CCOC(C)=O (stereo not drawn)
not listed: OR4N2 [2] | OR4N4C (Homo sapiens) | OR4Q2 (Homo sapiens)
inactive: all other assays above

O=c1ccc2ccccc2o1
inactive: OR4N2 [2] | OR4N2 [1] | OR51B5 (Homo sapiens)

CCC(=O)O
inactive: OR51B5 (Homo sapiens)

CCC1OC(C)=C(O)C1=O (stereo not drawn)
not listed: OR4N2 [2] | OR4N4C (Homo sapiens) | OR4Q2 (Homo sapiens)
inactive: all other assays above

CC1=C(O)C(=O)OC1C (stereo not drawn)
not listed: OR4N2 [2] | OR4N4C (Homo sapiens) | OR4Q2 (Homo sapiens)
inactive: all other assays above

CC(=O)c1c(C)c([N+](=O)[O-])c(C(C)(C)C)c([N+](=O)[O-])c1C
not listed: OR4N2 [1] | OR4Q3 T135A | OR4N2 [2]
inactive: all other assays above

CC1=C(O)C(=O)C(C)O1 (stereo not drawn)
not listed: OR4N2 [2] | OR4N4C (Homo sapiens) | OR4Q2 (Homo sapiens)
inactive: all other assays above

CCCCC(S)C(C)CO (stereo not drawn)
not listed: OR4N2 [1] | OR4Q3 T135A | OR4N2 [2] | OR4N4C (Homo sapiens) | OR4Q2 (Homo sapiens)
inactive: all other assays above

CCCCCC1CCCC(=O)O1 (stereo not drawn)
inactive: OR51A2 (Homo sapiens) | OR51A4 (Homo sapiens) | OR51A7 (Homo sapiens) | OR51B2 (Homo sapiens) | OR51B4 (Homo sapiens) | OR51B5 (Homo sapiens) | OR51B6 (Homo sapiens)
